Results from ChEMBL document CHEMBL1795243, “New microtubule polymerization inhibitors comprising a nitrooxymethylphenyl group” (Bioorg Med Chem, 2011).
The source made the active and inactive calls. The rule behind the calls is not given here.

Legend:
HCT-116 [1] = assay: Antiproliferative activity against human HCT116 cells after 72 hrs by cell counting kit analysis; assay type: functional, cell-based; conditions: HCT-116, 72 h
In short: (§1)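 Cells grown with compound for 72 h, then growth quantified by WST-1 Cell Counting Kit. Final concentrations 1, 10, 25, 50, 100 and 200 μM. All media had 10% FBS, 37 °C, 5% CO2. Read-out IC50.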

SW-620 = assay: Antiproliferative activity against human SW620 cells after 72 hrs by cell counting kit analysis; assay type: functional, cell-based; conditions: SW-620, 72 h; in short: as §1
SW480 = assay: Antiproliferative activity against human SW480 cells after 72 hrs by cell counting kit analysis; assay type: functional, cell-based; conditions: SW480, 72 h; in short: as §1
SK-BR-3 = assay: Antiproliferative activity against human SK-BR-3 cells after 72 hrs by cell counting kit analysis; assay type: functional, cell-based; conditions: SK-BR-3, 72 h; in short: as §1
MCF7 = assay: Antiproliferative activity against human MCF7 cells after 72 hrs by cell counting kit analysis; assay type: functional, cell-based; conditions: MCF7, 72 h; in short: as §1
MDA-MB-231 = assay: Antiproliferative activity against human MDA-MB-231 cells after 72 hrs by cell counting kit analysis; assay type: functional, cell-based; conditions: MDA-MB-231, 72 h; in short: as §1
HCT-116 [2] = assay: Cell cycle arrest in human HCT116 cells assessed as accumulation at sub-G1 phase at 20 uM after 24 hrs by FACS analysis (reference value: 6.2 %); assay type: functional
HCT-116 [3] = assay: Cell cycle arrest in human HCT116 cells assessed as accumulation at G0/G1 phase at 20 uM after 24 hrs by FACS analysis (reference value: 76.5 %); assay type: functional
HCT-116 [4] = assay: Cell cycle arrest in human HCT116 cells assessed as accumulation at G2/M phase at 20 uM after 24 hrs by FACS analysis (reference value: 10.9 %); assay type: functional
HCT-116 [5] = assay: Cell cycle arrest in human HCT116 cells assessed as accumulation at S phase at 20 uM after 24 hrs by FACS analysis (reference value: 8.5 %); assay type: functional
[6] = Antiproliferative activity against human CCD-1059SK cells at 200 uM after 72 hrs by cell counting kit analysis; assay type: cell-based; in short: as §1
HCT-116 [7] = assay: Cell cycle arrest in human HCT116 cells assessed as increase of phosphorylated histone H3 at Ser10 level at 20 to 40 uM after 24 hrs by Western blotting; assay type: functional, cell-based
In short: (§2)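 HCT116 (1.0×10^6/dish) serum-starved 24 h, then treated 24 h in serum-free medium (0.4% DMSO control). Lysed 1 h at 0 °C in modified lysis buffer (pH 8.0, 1% NP-40). 7.5 µg protein run on SDS-PAGE and PVDF blot, probed for phospho-histone H3 Ser10 and total H3, ECL detection. Five independent experiments.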

HCT-116 [8] = assay: Cell cycle arrest in human HCT116 cells assessed as increase of phosphorylated histone H3 at Ser10 level at 20 uM after 24 hrs using propidium iodide staining by flow cytometry (reference value: 1.4 %); assay type: functional
HCT-116 [9] = assay: Induction of apoptosis in human HCT116 cells at 20 uM after 48 hrs using FITC-TUNEL staining by flow cytometry (reference value: 7.3 %); assay type: functional
In short: (§3)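 HCT116 at 1.0×10^6 per 60 mm dish, treated 24 or 48 h (0.4% DMSO control). Floating plus adherent cells assayed with DeadEnd Fluorometric TUNEL System, and FITC-TUNEL-positive percentage read by flow cytometry. Five independent experiments.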

HCT-116 [10] = assay: Induction of apoptosis in human HCT116 cells at 20 uM after 24 hrs using FITC-TUNEL staining by flow cytometry; assay type: functional; in short: as §3
Tubulin (Homo sapiens) [11] = biological target: T1, Tubulin (Homo sapiens) (UniProt P68371+Q9H4B7+P0DPH7+P68366+Q13509+Q71U36+P04350+Q3ZCM7+P07437+P68363+Q9BQE3+Q6PEY2+Q13885+Q9BVA1+Q9BUF5); assay: Inhibition of alpha-tubulin polymerization in human HT1080 cells assessed as disruption of microtubule structures at 10 uM after 4 hrs using Hoechst staining by fluorescence microscopic analysis; assay type: cell-based; conditions: HT-1080
Tubulin (Sus scrofa) = Tubulin (Sus scrofa) (UniProt P02554+P02550); assay: Inhibition of purified porcine brain tubulin polymerization at 20 uM after 100 mins by fluorescence assay
In short: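 Porcine brain tubulin 2.0 mg/mL in General Tubulin Buffer with Tubulin Glycerol Buffer, GTP and DAPI. Added to compound prewarmed at 37 °C (final 2.0% DMSO, which is also the vehicle control). DAPI fluorescence (ex 340, em 460 nm) read kinetically over 100 min. Four independent experiments.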

HCT-116 [12] = assay: Antitumor activity against human HCT116 cells xenografted in nude mouse assessed as inhibition of tumor growth at 80 mg/kg, ip administered at days 0, 2, 4, 7, 9, 11, 14 and 16 measured on day 21 relative to control; assay type: functional; conditions: route intraperitoneal
Mus musculus = assay: Toxicity in human HCT116 cells xenografted nude mouse assessed change in body weight at 50 to 80 mg/kg, ip administered at days 0, 2, 4, 7, 9, 11, 14 and 16 measured on day 21; assay type: organism-based, HCT-116; parameters: dose 50-80 mg/kg, route intraperitoneal; conditions: in vivo
HCT-116 [13] = assay: Cell cycle arrest in human HCT116 cells assessed as accumulation at sub-G1 phase at 150 nM after 24 hrs by FACS analysis (reference value: 6.2 %); assay type: functional
HCT-116 [14] = assay: Cell cycle arrest in human HCT116 cells assessed as accumulation at G0/G1 phase at 150 nM after 24 hrs by FACS analysis (reference value: 76.5 %); assay type: functional
HCT-116 [15] = assay: Cell cycle arrest in human HCT116 cells assessed as accumulation at G2/M phase at 150 nM after 24 hrs by FACS analysis (reference value: 10.9 %); assay type: functional
HCT-116 [16] = assay: Cell cycle arrest in human HCT116 cells assessed as accumulation at S phase at 150 nM after 24 hrs by FACS analysis (reference value: 8.5 %); assay type: functional
HCT-116 [17] = assay: Induction of apoptosis in human HCT116 cells at 150 nM after 24 hrs using FITC-TUNEL staining by flow cytometry; assay type: functional; in short: as §3
HCT-116 [18] = assay: Cell cycle arrest in human HCT116 cells assessed as increase of phosphorylated histone H3 at Ser10 level at 150 nM after 24 hrs by Western blotting; assay type: functional, cell-based; in short: as §2
HCT-116 [19] = assay: Cell cycle arrest in human HCT116 cells assessed as increase of phosphorylated histone H3 at Ser10 level at 150 nM after 24 hrs using propidium iodide staining by flow cytometry (reference value: 1.4 %); assay type: functional
HCT-116 [20] = assay: Induction of apoptosis in human HCT116 cells at 150 nM after 48 hrs using FITC-TUNEL staining by flow cytometry (reference value: 7.3 %); assay type: functional; in short: as §3
Tubulin (Homo sapiens) [21] = biological target: T1, Tubulin (Homo sapiens); assay: Inhibition of alpha-tubulin polymerization in human HT1080 cells assessed as disruption of microtubule structures at 100 nM after 4 hrs using Hoechst staining by fluorescence microscopic analysis; assay type: cell-based; conditions: HT-1080

Chain of Tubulin (Sus scrofa) (P02550 whole entry, looked up): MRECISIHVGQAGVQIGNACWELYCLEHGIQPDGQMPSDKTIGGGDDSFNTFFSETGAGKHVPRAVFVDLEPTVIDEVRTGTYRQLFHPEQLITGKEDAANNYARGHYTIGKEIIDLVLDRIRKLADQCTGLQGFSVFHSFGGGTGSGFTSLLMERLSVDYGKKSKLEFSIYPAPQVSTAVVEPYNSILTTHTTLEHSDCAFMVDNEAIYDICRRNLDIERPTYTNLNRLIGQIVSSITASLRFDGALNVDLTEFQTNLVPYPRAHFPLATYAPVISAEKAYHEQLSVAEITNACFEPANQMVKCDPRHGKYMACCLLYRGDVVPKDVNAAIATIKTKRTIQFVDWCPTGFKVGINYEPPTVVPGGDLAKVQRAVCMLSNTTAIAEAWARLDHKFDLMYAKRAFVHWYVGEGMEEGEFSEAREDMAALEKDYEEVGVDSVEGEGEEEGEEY
Chain of Tubulin (Sus scrofa) (P02554 whole entry, looked up): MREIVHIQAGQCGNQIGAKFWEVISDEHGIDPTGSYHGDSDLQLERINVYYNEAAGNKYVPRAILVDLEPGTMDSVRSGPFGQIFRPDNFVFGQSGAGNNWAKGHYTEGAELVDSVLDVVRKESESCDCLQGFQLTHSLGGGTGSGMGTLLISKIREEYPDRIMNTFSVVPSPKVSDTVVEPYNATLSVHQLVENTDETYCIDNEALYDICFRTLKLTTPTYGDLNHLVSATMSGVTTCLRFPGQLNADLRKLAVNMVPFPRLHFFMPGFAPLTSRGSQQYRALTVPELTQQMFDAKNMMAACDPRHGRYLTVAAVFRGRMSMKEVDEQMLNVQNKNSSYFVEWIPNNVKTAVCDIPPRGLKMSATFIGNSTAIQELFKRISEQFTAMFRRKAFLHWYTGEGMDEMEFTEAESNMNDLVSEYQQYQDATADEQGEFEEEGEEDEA

Row | Structure (SMILES) | IC50 (HCT-116 [1]) | IC50 (SW-620) | IC50 (SW480) | IC50 (SK-BR-3) | IC50 (MCF7) | IC50 (MDA-MB-231) | other results
1 | O=C(Nc1ccccc1NC(=O)c1ccc(CO[N+](=O)[O-])cc1)c1ccc(CO[N+](=O)[O-])cc1 | > 100 µM | > 100 µM | > 100 µM | > 100 µM | > 100 µM | > 100 µM | –
2 | O=C(Nc1cccc(OC(=O)c2ccc(CO[N+](=O)[O-])cc2)c1)c1ccc(CO[N+](=O)[O-])cc1 | 6.2 µM | 7.6 µM | 8.4 µM | 6.3 µM | > 100 µM | 6.7 µM | –
3 | O=C(Nc1ccccc1)c1cccc(CO[N+](=O)[O-])c1 | 19.3 µM | 8.4 µM | 13.3 µM | 8.2 µM | > 100 µM | 8.4 µM | –
4 | O=C(Nc1ccccc1)c1ccc(CO[N+](=O)[O-])cc1 | 0.6 µM | 0.8 µM | 0.8 µM | 0.7 µM | > 100 µM | 0.8 µM | Activity (HCT-116 [2]): 10.4%; Activity (HCT-116 [3]): 30.4%; Activity (HCT-116 [4]): 51.8%; Activity (HCT-116 [5]): 7.4%; Activity [6]: Non-toxic; Activity (HCT-116 [7]): Active; Activity (HCT-116 [8]): 46.2%; Activity (HCT-116 [9]): 24.2%; Activity (HCT-116 [10]): 4%; inhibition (Tubulin (Homo sapiens) [11]): Active; inhibition (Tubulin (Sus scrofa)): Active; T/C (HCT-116 [12]): 55%; Activity (Mus musculus): Non-toxic
5 | O=C(Nc1ccccc1OC(=O)c1ccc(CO[N+](=O)[O-])cc1)c1ccc(CO[N+](=O)[O-])cc1 | 0.7 µM | 0.8 µM | 3.8 µM | 0.7 µM | > 100 µM | 1.4 µM | Activity (HCT-116 [2]): 11%; Activity (HCT-116 [3]): 52.4%; Activity (HCT-116 [4]): 29.3%; Activity (HCT-116 [5]): 7.3%; Activity [6]: Non-toxic; Activity (HCT-116 [7]): Active; Activity (HCT-116 [8]): 26.4%; Activity (HCT-116 [9]): 36.4%; Activity (HCT-116 [10]): 4%; inhibition (Tubulin (Homo sapiens) [11]): Active; inhibition (Tubulin (Sus scrofa)): Active
6 | O=C(Nc1ccccc1OC(=O)c1cccc(CO[N+](=O)[O-])c1)c1cccc(CO[N+](=O)[O-])c1 | 47.6 µM | 25.8 µM | 22.2 µM | 18.5 µM | > 100 µM | 30 µM | –
7 | CC[C@]1(O)C[C@H]2CN(CCc3c([nH]c4ccccc34)[C@@](C(=O)OC)(c3cc4c(cc3OC)N(C=O)[C@H]3[C@@](O)(C(=O)OC)[C@H](OC(C)=O)[C@]5(CC)C=CCN6CC[C@]43[C@@H]65)C2)C1 [VINCRISTINE] | – | – | – | – | – | – | Activity (HCT-116 [13]): 23%; Activity (HCT-116 [14]): 35.9%; Activity (HCT-116 [15]): 28.6%; Activity (HCT-116 [16]): 12.5%; Activity (HCT-116 [17]): 4%; Activity (HCT-116 [18]): Active; Activity (HCT-116 [19]): 25.3%; Activity (HCT-116 [20]): 31.6%; inhibition (Tubulin (Homo sapiens) [21]): Active
8 | O=C(Nc1ccccc1)c1ccccc1 [N-PHENYLBENZAMIDE] | > 100 µM | > 100 µM | > 100 µM | > 100 µM | > 100 µM | > 100 µM | –
